Assay outcomes as filed in PubChem BioAssay.
An excerpt weighted towards active compounds, which were near 1.9% of everything screened.
MBD2 inh = MBD2-methylated oligo binding inhibition | TR-FRET, MBD2 binding to methylated oligonucleotide | inhibition, % at 4.4 µM | hit rate 0.31% among 370,000 | AID 686964; in the data active = inhibition above about 13%
Tn7 DDE FP = disrupts Tn7 cyclic peptide binding to fibrin D-Dimer-E complex. FP displacement of FITC-Tn7 peptide from fibrin DD(E); 0% = median of compound wells per plate. inhibition, % at 8.3 µM. hit rate 0.13% among 370,000. AID 720508;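 active = inhibition above the mean of compounds falling within the control limits plus 3 SD of them, cut at about 14% in these data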
Target sequence (P02675 whole entry, looked up): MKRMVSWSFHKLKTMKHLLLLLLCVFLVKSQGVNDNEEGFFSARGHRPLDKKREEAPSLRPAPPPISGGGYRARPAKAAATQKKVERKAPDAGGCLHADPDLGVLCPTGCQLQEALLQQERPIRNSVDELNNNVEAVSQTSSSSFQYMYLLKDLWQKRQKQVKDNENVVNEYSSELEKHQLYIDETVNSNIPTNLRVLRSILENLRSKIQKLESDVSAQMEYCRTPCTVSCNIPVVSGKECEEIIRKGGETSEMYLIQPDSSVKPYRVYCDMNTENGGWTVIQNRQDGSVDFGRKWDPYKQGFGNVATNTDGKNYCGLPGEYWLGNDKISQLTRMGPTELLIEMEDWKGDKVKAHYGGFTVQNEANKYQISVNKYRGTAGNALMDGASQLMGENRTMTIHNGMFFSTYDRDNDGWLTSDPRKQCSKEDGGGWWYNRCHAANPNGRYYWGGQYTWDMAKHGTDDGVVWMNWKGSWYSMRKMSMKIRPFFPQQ
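Assay system: human fibrin DD(E) protein / Input: 2 µM fibrin DD(E) / Benchmarks: high control of 10 µM Aha-Tn7 peptide / Measured by: fluorescence polarization of the labelled Tn7 tracer / Medium: Tris buffer with calcium and detergent, pH 7.8 / Timing: 10 min compound pre-incubation, 3 h probe incubation at room temperature / Repeats: one replicate per compound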
LEDGF integ inh = blocks HIV-1 LEDGF/p75-dependent DNA integration. AID 743269. inhibition, % at 3.7 µM. hit rate 0.64% among 370,000. TR-FRET IN-LEDGF/p75 DNA integration, Eu/Cy5;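 active = inhibition above the screen-wide mean plus 3 SD, cut at about 13% in these data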;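 also: signal is the Cy5 over europium emission ratio at 671 and 618 nm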
DDE Tn6 FP inh = DD(E)-Tn6 binding inhibition, primary FP screen | inhibition, % at 8.3 µM | hit rate 0.21% among 370,000 | P02675 | Fibrin DD(E) TRITC-Tn6 fluorescence polarization displacement;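 active = inhibition above a per-campaign cutoff: mean of compounds within control limits plus 3 SD, cut at about 15% in these data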
UHRF1 MBD2 ctr = human UHRF1 methylated DNA binding inhibitors. UHRF1 binding to methylated oligo, TR-FRET. inhibition, % at 4.4 µM. hit rate 0.75% among 370,000; in the data active = inhibition above about 21%;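 also: UHRF1 SRA domain binding a hemimethylated CpG hairpin DNA probe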
TDP2 absorb = blocks human TDP2 phosphodiesterase activity | recombinant TDP2, T5PNP hydrolysis, p-nitrophenol absorbance 415 nm | inhibition, % at 12.8 µM | hit rate 0.34% among 370,000 | AID 720702;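 active = inhibition above the mean of all tested compounds plus 3 SD, set per campaign, cut at about 25% in these data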
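System – recombinant human TDP2 · Quantity – TDP2 enzyme at 120 nM final · Doses – single concentration, 12.8 µM nominal, with 1% DMSO · Incubation – 2 h at 37 °C · Measured by – epi absorbance of p-nitrophenol freed from T5PNP by hydrolysis · Read-out – % inhibition relative to enzyme-containing and enzyme-free wells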
Large screens that a line does not name were inactive.

CC(C)(C)c1ccc(C2C(C#N)=C(N)Oc3n[nH]c(-c4cccnc4)c32)cc1 (centres undefined)	TDP2 absorb 36
Cc1nc(N(C)C)c2sc(=S)n(C)c2n1	UHRF1 MBD2 ctr 27
COc1ccc(C(CC(=O)N2CCCC2)C(C)C)cc1 (centres undefined)	none
COc1ccc(-c2nc3c(C)cc(Br)cn3c2CC2CCCCC2)cc1OC	UHRF1 MBD2 ctr 23
COC(=O)C1=C(C)N(Cc2ccccc2C(F)(F)F)C(=NCc2cc(OC)c(OC)c(OC)c2)NC1c1ccccc1 (centres undefined)	none
O=C(CSc1ccc(-c2cccs2)nn1)c1cccs1	UHRF1 MBD2 ctr 23
Cc1ccc(C)c(N2CCN(c3ccc4cc(S(=O)(=O)N5CCCCC5)ccc4n3)CC2)c1	none
O=C1COc2ccc(C(=O)COC(=O)CNS(=O)(=O)c3cccc(F)c3)cc2N1	MBD2 inh 18
Cc1ccc(NC(=O)CN2C(=O)S/C(=C/c3ccc(-c4cc(C(=O)O)ccc4C)o3)C2=O)cc1C	UHRF1 MBD2 ctr 32.7
CN(C)S(=O)(=O)N1CCN(CC(=O)Nc2ccc(Br)cc2)CC1	UHRF1 MBD2 ctr 21.9
Cc1cc(N2CCN(C(c3ccnc4ccccc34)c3nnnn3-c3c(C)cccc3C)CC2)c2ccccc2n1 (centres undefined)	UHRF1 MBD2 ctr 24.3
Fc1ccc(CNC(=S)NCc2cccc(Cl)c2)cc1	UHRF1 MBD2 ctr 29.6
COc1ccccc1NC(=S)NNC(=O)c1ccncc1	UHRF1 MBD2 ctr 23
Cc1ccc(CSc2nnc(-c3ccccc3)n2Cc2ccco2)cc1	none
O=C(NCc1ccco1)C1Cc2ccccc2CN1C(=O)c1ccco1 (centres undefined)	none
c1ccc2c(c1)ccn1c(Cc3ccsc3)c(C3CCCCC3)nc21	UHRF1 MBD2 ctr 21
CN(C)CCNC(=O)c1ccccc1	none
CC1CCN(C(=O)c2[nH]cnc2C(=O)N(C)CCO)CC1	none
CCC(COC(=O)c1ccccc1)Oc1cc(NCc2ccccc2)c2ncn(C(C)C)c2c1 (centres undefined)	TDP2 absorb 36.0
COC(=O)[C@]12C[C@H](CC(=O)N3CCC(c4ccccc4)CC3)C(=O)N(Cc3ccccc3)C1=C[C@H](C1CCCC1)O[C@@H]2C	none
Cc1cccc(C)c1-n1nnnc1C1c2ccccc2OCC(=O)N1Cc1ccc(F)cc1 (centres undefined)	none
Cc1cccc(C(=O)NCC(=O)NC(C)CCc2ccccc2)c1 (centres undefined)	UHRF1 MBD2 ctr 22.2
COC(=O)C1=C(C)N(Cc2ccccc2C(F)(F)F)C(=NCc2cccc(C(F)(F)F)c2)NC1c1cccc(Cl)c1 (centres undefined)	none
CN(C)CCNC(=O)c1cccc2ccc(-c3ccc(-c4ccccc4)cc3)nc12	UHRF1 MBD2 ctr 37.3
Cc1ccc(CN2CCC=CS2(=O)=O)cc1	none
O=C(CCCN1C(=O)/C(=C\c2ccccc2)SC1=S)Nc1ccc(O)cc1C(=O)O	none
CC(C)C1Cc2c(sc(NC(=S)NC(=O)c3ccccc3)c2C#N)CO1 (centres undefined)	none
Cc1cc(OCCN2CCOCC2)ccc1Cl	UHRF1 MBD2 ctr 22.3
O=c1[nH]c(-c2ccccc2)cn1C1CCN(Cc2ccc(-c3nc4ccccc4nc3-c3ccccc3)cc2)CC1	none
COC(=O)[C@]12C=CCN1[C@H](c1ccc(OC)c(OC)c1)c1c(c3ccccc3n1S(=O)(=O)c1ccc(C)cc1)C2	none
Cc1ccc(-c2nc3c4ccccc4ccn3c2Cc2cccc(F)c2)cc1	none
CNC(=O)c1c(C)nn(-c2ccc(F)c(Cl)c2)c1-c1cc(C)on1	UHRF1 MBD2 ctr 22
Cc1ccc(CN2CCCCC(NC(=O)c3ccc(N(C)C)cc3)C2=O)cc1 (centres undefined)	none
CCOc1ccc(-n2c(C)cc(C(=O)NS(=O)(=O)c3ccc(C)cc3)c2C)cc1	UHRF1 MBD2 ctr 52.3
COc1ccc(-c2nc3c(C)cc(Br)cn3c2Cc2cccc(Cl)c2)cc1OC	UHRF1 MBD2 ctr 22
CC1CCCN(c2cccc3c2S(=O)(=O)N(Cc2cccc(Cl)c2)[C@@H](C)[C@H](c2ccccc2)O3)C1 (some centres undefined)	none
CCCCCCCC1CC(CSC(=N)N)OC1=O (centres undefined)	none
COc1ccc(N2CCN(CCCNC(=O)CCc3cccc(F)c3)CC2)cc1	none
COC(=O)[C@]12C[C@H](CC(=O)NCCCN3CCCC3=O)C(=O)N(Cc3cccc4ccccc34)C1=C[C@H](C(C)C)O[C@@H]2C1CC1	none
O=C(Cn1cc(SCc2ccccc2Cl)c2ccccc21)N1CCOCC1	UHRF1 MBD2 ctr 24
Cc1onc(-c2c(F)cccc2Cl)c1C(=O)c1ccc(F)cc1	UHRF1 MBD2 ctr 73
Cc1cccc(N2CCN(c3ccc4cc(S(=O)(=O)N5CCCCC5)ccc4n3)CC2)c1C	UHRF1 MBD2 ctr 22.9
COc1ccc(CCN(C(=O)C(F)(F)F)C(C(=O)NC2CCCC2)c2cccs2)cc1OC (centres undefined)	none
OC(CNCc1ccccc1)Cn1ccc2ccccc21 (centres undefined)	UHRF1 MBD2 ctr 27.4
O=C(NCc1ccccc1)[C@H]1CCCN1C(=O)[C@H]1CCCN1C(=O)C1CCCCC1	none
CCOc1ncccc1C(=O)N1CCN(C(=O)c2ccccc2)CC1	UHRF1 MBD2 ctr 21
CN(Cc1ccco1)C(=O)[C@@H](Cc1ccccc1)NC(=O)[C@H]1O[C@@H](n2ccc(=O)[nH]c2=O)[C@H](O)[C@@H]1O	none
COc1ccc(CN2CCNC(=O)C2CC(=O)N(C)CC2CCOCC2)cc1C (centres undefined)	UHRF1 MBD2 ctr 31
COc1cc2c(cc1NC(=O)CSc1nnc(-c3cccc(Cl)c3)n1-c1ccccc1)oc1ccccc12	none
CC1(c2ccc(O)cc2)NC(=O)N(c2ccccc2)N1 (centres undefined)	UHRF1 MBD2 ctr 24
CC(Oc1ccc(F)cc1)C(=O)/C=C\N(C)C (centres undefined)	none
CCCCN1C(=O)C(CC(=O)NCc2cccc3ccccc23)CC(C(=O)N2CCOCC2)=C1C (centres undefined)	UHRF1 MBD2 ctr 21.9
Cc1cc(N2CCN(C(C(=O)NC3CCCC3)C(C)(C)C)CC2)c2ccccc2n1 (centres undefined)	none
O=C1NC(=O)C(CC(=O)N(Cc2cccs2)C2(C(=O)NC3CCCC3)CCCCC2)N1 (centres undefined)	UHRF1 MBD2 ctr 23.5
COc1ccc(S[C@]2(C(=O)N3CCN(C(C)=O)CC3)CC(=O)N(C(=O)c3ccccc3)[C@@H]2c2ccc(OC)cc2)cc1	none
COc1ccc(CNS(=O)(=O)c2cc(-c3cc(C)no3)ccc2C)cc1OC	none
CCCC1CCC2(CCCN2CCOC(=S)Nc2cccc(Cl)c2)CC1 (centres undefined)	none
Cc1ccc(C(=O)NC2CCS(=O)(=O)C2)cc1S(=O)(=O)N1CCCCCC1 (centres undefined)	UHRF1 MBD2 ctr 23
COc1ccc(NC(=S)NN2CCN(C)CC2)cc1OC	UHRF1 MBD2 ctr 22
COc1ccc(-c2nc3c(Cl)cc(C(F)(F)F)cn3c2Cc2cccc(F)c2)cc1OC	UHRF1 MBD2 ctr 25
CC(C)[C@H]1/C(=C/C2CC2)N2C(=O)C[C@H](c3ccccc3)N=C2N1C	none
